Measured values published in ChEMBL document CHEMBL1125510, “Analogs of the delta opioid receptor selective cyclic peptide [2-D-penicillamine,5-D-penicillamine]-enkephalin: 2',6'-dimethyltyrosine and Gly3-Phe4 amide bond isostere substitutions” (J Med Chem, 1992).

Experiments:
[1] = species on record: Mus musculus; assay: Concentration of the Compound that inhibits electrically-induced contractions of the mouse vas deferens by 50%; type: functional, organism-based
Summary of the method: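 Electrically stimulated isolated mouse vas deferens at 37 °C. Buffer had no tyrosine, ascorbic acid or disodium edetate. IC50 is the concentration that halves contractions, given as mean ± SD of two or three experiments.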

[2] = target: Mu-type opioid receptor (Rattus norvegicus, UniProt P33535); assay: Compound was evaluated for its binding affinity by displacement of [3H]- DAMPGO from opioid receptor mu by using opioid radioligand binding assay
Summary of the method: (§1)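 Male Sprague-Dawley rat forebrain membranes in 50 mM Tris, pH 7.4. Competition against [3H]DSLET (2 nM final, δ) or [3H]DAMPGO (4 nM final, μ). Nonspecific binding defined with 10 μM levorphan. Incubated 60–90 min at 25 °C, then filtered on GF/B and counted. Ki given as mean ± SEM from at least three experiments.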

[3] = target: Delta-type opioid receptor (Rattus norvegicus, UniProt P33533); assay: Compound was evaluated for its binding affinity by displacement [3H]- DSLET from Opioid receptor delta 1 by using opioid radioligand binding assay; summary of the method: as §1
[4] = target: Mu-type opioid receptor (Rattus norvegicus) (UniProt P33535); assay: Ratio on opioid receptor mu (ki(nM)) to the opioid receptor delta (Ki(nM))
[5] = species on record: Mus musculus; assay: Antinociceptive effect determined at 30 min post injection by tail flick test; type: functional, organism-based
Summary of the method: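 Male CD-1 mice, 20–30 g, screened beforehand (TFL ≤ 4.0 s or HPL ≤ 15 s). Groups of 10 dosed sc with vehicle or 10, 30 or 100 mg/kg at 10 mL/kg. Radiant-heat beam focused on blackened tail, and withdrawal latency read by photosensor as the mean of two readings (12 s cutoff). ED50 ± SE in mg/kg taken at 30 min.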

[6] = species on record: Mus musculus; assay: Antinociceptive effect determined at 30 min post injection by writhing test; type: functional, organism-based
[7] = system: NG108-15; assay: Concentration that inhibited PGE-stimulated cAMP formation by 50%, in NG108-15 cells.; type: functional, cell-based; details: Murinae
Summary of the method: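 NG108-15 neuroblastoma cells stimulated with PGE1. cAMP measured by radioimmunoassay. EC50 is the concentration that inhibits 50% of stimulated cAMP formation, given as mean ± SD of two determinations.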

[8] = system: Mus musculus; assay: Antinociceptive effect determined at 30 min post injection by writhing test; Inactive at 30 mg/kg, the highest dose tested.; type: functional, organism-based; parameters: dose 30 mg/kg

Chain of Delta-type opioid receptor (P33533 whole entry): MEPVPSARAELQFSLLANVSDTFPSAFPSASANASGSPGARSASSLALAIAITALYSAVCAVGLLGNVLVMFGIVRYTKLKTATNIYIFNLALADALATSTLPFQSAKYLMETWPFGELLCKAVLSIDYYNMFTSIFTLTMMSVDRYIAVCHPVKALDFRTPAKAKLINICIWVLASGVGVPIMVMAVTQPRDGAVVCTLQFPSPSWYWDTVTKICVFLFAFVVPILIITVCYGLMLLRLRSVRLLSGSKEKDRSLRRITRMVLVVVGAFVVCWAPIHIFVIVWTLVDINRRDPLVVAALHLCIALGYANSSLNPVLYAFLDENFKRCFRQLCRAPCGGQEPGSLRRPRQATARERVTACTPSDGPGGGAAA
Chain of Mu-type opioid receptor (P33535 whole entry): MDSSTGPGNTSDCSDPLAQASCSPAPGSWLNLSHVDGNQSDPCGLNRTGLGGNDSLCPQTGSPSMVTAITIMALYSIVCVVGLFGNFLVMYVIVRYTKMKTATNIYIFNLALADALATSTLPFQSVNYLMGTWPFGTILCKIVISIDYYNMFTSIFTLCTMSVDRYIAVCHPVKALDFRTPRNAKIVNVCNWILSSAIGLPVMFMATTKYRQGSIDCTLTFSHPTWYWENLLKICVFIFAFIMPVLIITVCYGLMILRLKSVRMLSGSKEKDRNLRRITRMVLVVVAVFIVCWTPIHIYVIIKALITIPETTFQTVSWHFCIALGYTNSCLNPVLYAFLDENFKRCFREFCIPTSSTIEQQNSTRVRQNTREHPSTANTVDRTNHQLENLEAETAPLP
Chain of Mu-type opioid receptor (Rattus norvegicus) (P33535 whole entry): as above

COC(=O)[C@H]1NC(=O)C(Cc2ccccc2)/C=C\CNC(=O)[C@@H](NC(=O)[C@@H](N)Cc2c(C)cc(O)cc2C)C(C)(C)SSC1(C)C (single isomer, unassigned; more polar) [listing 1 of 2 here]
EC50 [1]: 0.247 µM
Ki [2]: 0.0011 µM
Ki [3]: 0.0023 µM

COC(=O)[C@H]1NC(=O)C(Cc2ccccc2)CCCNC(=O)[C@@H](NC(=O)[C@@H](N)Cc2c(C)cc(O)cc2C)C(C)(C)SSC1(C)C (single isomer, unassigned; more polar) [listing 1 of 2 here]
EC50 ([1]; Mus musculus): > 1 µM
Ki [2]: 0.011 µM
Ki [3]: 0.021 µM

COC(=O)[C@H]1NC(=O)C(Cc2ccccc2)OCCNC(=O)[C@@H](NC(=O)[C@@H](N)Cc2c(C)cc(O)cc2C)C(C)(C)SSC1(C)C (single isomer, unassigned; more polar) [listing 1 of 2 here]
EC50 [1]: > 1 µM
Ki [2]: 0.15 µM
Ki [3]: 0.091 µM

COC(=O)[C@H]1NC(=O)C(Cc2ccccc2)/C=C\CNC(=O)[C@@H](NC(=O)[C@@H](N)Cc2c(C)cc(O)cc2C)C(C)(C)SSC1(C)C (single isomer, unassigned; less polar) [listing 1 of 2 here]
Ratio [4]: 0.7

COC(=O)[C@@H]1NC(=O)[C@H](Cc2ccccc2)NC(=O)CNC(=O)[C@H](NC(=O)[C@@H](N)Cc2c(C)cc(O)cc2C)C(C)(C)SSC1(C)C.Cl
EC50 ([1]; Mus musculus): 0.00065 µM
EC50 [5]: 40 mg/kg
EC50 [6]: 2.1 mg/kg
EC50 [7]: 0.0011 µM

COC(=O)[C@H]1NC(=O)C(Cc2ccccc2)/C=C\CNC(=O)[C@@H](NC(=O)[C@@H](N)Cc2c(C)cc(O)cc2C)C(C)(C)SSC1(C)C (single isomer, unassigned; more polar) [listing 2 of 2 here]
Ratio [4]: 0.5

COC(=O)[C@H]1NC(=O)C(Cc2ccccc2)CCCNC(=O)[C@@H](NC(=O)[C@@H](N)Cc2c(C)cc(O)cc2C)C(C)(C)SSC1(C)C (single isomer, unassigned; more polar) [listing 2 of 2 here]
Ratio [4]: 0.5

COC(=O)[C@@H]1NC(=O)[C@H](Cc2ccccc2)NC(=O)CNC(=O)[C@H](NC(=O)[C@@H](N)Cc2ccc(O)cc2)C(C)(C)SSC1(C)C.Cl
EC50 [8]: Not Active
EC50 ([1]; Mus musculus): 0.0105 µM
EC50 [7]: 0.021 µM

COC(=O)[C@H]1NC(=O)C(Cc2ccccc2)/C=C\CNC(=O)[C@@H](NC(=O)[C@@H](N)Cc2c(C)cc(O)cc2C)C(C)(C)SSC1(C)C (single isomer, unassigned; less polar) [listing 2 of 2 here]
EC50 [1]: > 1 µM
Ki [2]: 0.032 µM
Ki [3]: 0.045 µM

COC(=O)[C@H]1NC(=O)C(Cc2ccccc2)OCCNC(=O)[C@@H](NC(=O)[C@@H](N)Cc2c(C)cc(O)cc2C)C(C)(C)SSC1(C)C (single isomer, unassigned; more polar) [listing 2 of 2 here]
Ratio [4]: 1.7

CC1(C)SSC(C)(C)[C@@H](NC(=O)[C@@H](N)Cc2ccc(O)cc2)C(=O)NCC(=O)N[C@@H](Cc2ccccc2)C(=O)N[C@H]1C(=O)O
EC50 ([1]; Mus musculus): 0.0052 µM
EC50 [7]: 0.018 µM

COC(=O)[C@H]1NC(=O)C(Cc2ccccc2)OCCNC(=O)[C@@H](NC(=O)[C@@H](N)Cc2c(C)cc(O)cc2C)C(C)(C)SSC1(C)C (single isomer, unassigned; less polar) [listing 1 of 2 here]
Ratio [4]: 0.15

COC(=O)[C@H]1NC(=O)C(Cc2ccccc2)CCCNC(=O)[C@@H](NC(=O)[C@@H](N)Cc2c(C)cc(O)cc2C)C(C)(C)SSC1(C)C (single isomer, unassigned; less polar) [listing 1 of 2 here]
Ratio [4]: 2.3

COC(=O)[C@H]1NC(=O)C(Cc2ccccc2)OCCNC(=O)[C@@H](NC(=O)[C@@H](N)Cc2c(C)cc(O)cc2C)C(C)(C)SSC1(C)C (single isomer, unassigned; less polar) [listing 2 of 2 here]
EC50 [1]: 0.143 µM
Ki [2]: 0.0065 µM
Ki [3]: 0.043 µM

COC(=O)[C@H]1NC(=O)C(Cc2ccccc2)CCCNC(=O)[C@@H](NC(=O)[C@@H](N)Cc2c(C)cc(O)cc2C)C(C)(C)SSC1(C)C (single isomer, unassigned; less polar) [listing 2 of 2 here]
Ki [2]: 0.176 µM
Ki [3]: 0.079 µM
